Reference: ChEMBL document CHEMBL2093137, “WHO-TDR NTD Screening”
Values after ≈ are worked out from the molar mass of the structure shown.

Key:
[1] = WHO-TDR: Cytotoxicity; type: toxicity, cell-based; details: human, MRC5 cells
Plasmodium falciparum K1 = experiment: WHO-TDR: Malaria; type: functional, organism-based, Homo sapiens; details: Erythrocyte
In short: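 Whole-organism screen of a 10,000-compound diverse library from Life Chemicals, filtered for drug-likeness and reactive groups, against intra-erythrocytic Plasmodium falciparum K1 strain in human red blood cells. The assay followed previously published standard procedures, with a reference drug as positive control. Antiplasmodial potency is reported as IC50.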

Trypanosoma cruzi = experiment: WHO-TDR: Chagas disease; type: functional, organism-based, Homo sapiens; details: MRC5
In short: (§1)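 Whole-organism screen of a 10,000-compound diverse library from Life Chemicals, filtered for drug-likeness and reactive groups, against intracellular amastigotes of Trypanosoma cruzi Tulahuen CL2 beta-galactosidase strain grown in MRC-5SV2 human lung fibroblast host cells. The assay followed previously published standard procedures, with a reference drug as positive control. Antiparasitic potency is reported as IC50.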

[2] = test system: Trypanosoma brucei brucei; experiment: WHO-TDR: Human African Trypanosomiasis (HAT); type: functional, organism-based; details: Squib-427
In short: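 Whole-organism screen of a 10,000-compound diverse library from Life Chemicals, filtered for drug-likeness and reactive groups, against bloodstream forms of Trypanosoma brucei Squib 427 strain. The assay followed previously published standard procedures, with reference drugs as positive controls. Antiparasitic potency is reported as IC50.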

Leishmania infantum = experiment: WHO-TDR: Leishmaniasis; type: functional, organism-based, Mus musculus; details: Macrophage
In short: as §1, with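 “Leishmania infantum MHOM/MA(BE)/67” for “Trypanosoma cruzi Tulahuen CL2 beta-galactosidase strain grown”, “murine peritoneal macrophage” for “MRC-5SV2 human lung fibroblast”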

Schistosoma mansoni = experiment: WHO-TDR: Schistosomiasis; type: functional; parameters: concentration or dose not given beside the values
In short: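 Activity appears as percent inhibition and as IC50. The underlying screen tested a diverse library of 10,000 compounds, supplied by Life Chemicals, on whole larval and/or adult worms of the Puerto Rican strain of Schistosoma mansoni.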

Onchocerca ochengi = experiment: WHO-TDR: Onchocerciasis; type: functional; parameters: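 at 12.5 µM on microfilariae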
In short: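 Following previously published standard procedures, with reference drugs as positive controls, a diverse Life Chemicals library was tested on whole Onchocerca ochengi or Onchocerca lienalis microfilariae. The library held 10,000 compounds filtered for drug-likeness and reactive groups. Activity is recorded both as percent inhibition and as IC50.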

Brugia malayi = experiment: WHO-TDR: Lymphatic Filariasis; type: functional; parameters: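 tested at 10 µM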
In short: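 Following previously published standard procedures, compounds were tested on whole Brugia malayi microfilariae, with reference drugs as positive controls. They came from a diverse Life Chemicals collection of 10,000 compounds filtered for drug-likeness and reactive groups. Results appear as percent inhibition and as IC50.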

| Compound | IC50 [1] | IC50 (Plasmodium falciparum K1) | IC50 (Trypanosoma cruzi) | IC50 [2] | IC50 (Leishmania infantum) | % Inhibition (Schistosoma mansoni) | % Inhibition (Onchocerca ochengi) | % Inhibition (Brugia malayi) |
| --- | --- | --- | --- | --- | --- | --- | --- | --- |
| OCc1cnc(SCc2ccccc2)n1Cc1ccccc1 | > 9.31 mg/L | 9.31 mg/L (≈ 30 µM) | > 9.31 mg/L | > 9.31 mg/L | > 9.31 mg/L | 0% | 100% | 25% |
| CSc1ccccc1NC(=O)c1ccc(Cl)s1 | > 8.51 mg/L | > 8.51 mg/L | > 8.51 mg/L | > 8.51 mg/L | > 8.51 mg/L | 0% | 100% | 25% |
| O=C(CSc1ncc(CO)n1Cc1ccc(Cl)cc1)NCc1ccccc1Cl | > 13.1 mg/L | > 13.1 mg/L | 4.39 mg/L (≈ 10.1 µM) | 4.84 mg/L (≈ 11.1 µM) | > 13.1 mg/L | 0% | 100% | 25% |
| O=C(Cc1csc(Nc2ccccc2)n1)NCCc1c[nH]c2ccccc12 | > 11.3 mg/L | > 11.3 mg/L | > 11.3 mg/L | > 11.3 mg/L | > 11.3 mg/L | – | 100% | 20% |
| O=C(Cc1csc(Nc2ccc(OC(F)(F)F)cc2)n1)NCC1CCCO1 (configuration not stated) | > 12 mg/L | > 12 mg/L | 5.45 mg/L (≈ 13.6 µM) | > 12 mg/L | > 12 mg/L | – | 100% | 20% |
| O=C(Cc1csc(Nc2ccc(F)cc2)n1)N1CCN(c2ncccn2)CC1 | > 12 mg/L | > 12 mg/L | 5.13 mg/L (≈ 12.9 µM) | > 12 mg/L | > 12 mg/L | – | 100% | 20% |
| COc1ccc(OC)c(Nc2nc(CC(=O)NCc3ccccc3Cl)cs2)c1 | 2.13 mg/L (≈ 5.1 µM) | > 12.5 mg/L | 3.77 mg/L (≈ 9.02 µM) | > 12.5 mg/L | 8.54 mg/L (≈ 20.4 µM) | – | 100% | 20% |
| O=C(Cc1csc(Nc2cccc(Cl)c2)n1)N1CCN(C(=O)c2ccco2)CC1 | 3.98 mg/L (≈ 9.24 µM) | > 12.9 mg/L | 4.55 mg/L (≈ 10.6 µM) | 4.46 mg/L (≈ 10.3 µM) | 6.7 mg/L (≈ 15.5 µM) | – | 100% | 20% |
| O=C(Cc1csc(Nc2cccc(Cl)c2)n1)NCc1ccccn1 | 1.76 mg/L (≈ 4.91 µM) | > 10.8 mg/L | 1.71 mg/L (≈ 4.75 µM) | > 10.8 mg/L | 2.55 mg/L (≈ 7.11 µM) | – | 100% | 0% |
| O=C(CSC1=Nc2cccnc2Nc2ccccc21)Nc1ccc(F)c(F)c1 | > 11.9 mg/L | 4.83 mg/L (≈ 12.2 µM) | > 11.9 mg/L | > 11.9 mg/L | > 11.9 mg/L | 0% | 100% | 0% |
| O=C(CSC1=Nc2cccnc2Nc2ccccc21)Nc1ccc(OC(F)(F)F)cc1 | > 13.3 mg/L | 13.3 mg/L (≈ 30 µM) | > 13.3 mg/L | > 13.3 mg/L | > 13.3 mg/L | 0% | 100% | 0% |
| O=S(=O)(NCC(c1cccs1)N1CCOCC1)c1ccc(Cl)cc1 (configuration not stated) | > 11.6 mg/L | > 11.6 mg/L | > 11.6 mg/L | > 11.6 mg/L | > 11.6 mg/L | 0% | 100% | 0% |
| O=S(=O)(NCC(c1cccs1)N1CCOCC1)c1ccc(Cl)s1 (configuration not stated) | > 11.8 mg/L | > 11.8 mg/L | > 11.8 mg/L | > 11.8 mg/L | > 11.8 mg/L | 0% | 100% | 0% |
| CN(C)C(CNS(=O)(=O)c1ccc(Cl)s1)c1ccc(F)cc1 (configuration not stated) | > 10.9 mg/L | > 10.9 mg/L | > 10.9 mg/L | 3.44 mg/L (≈ 9.49 µM) | > 10.9 mg/L | 0% | 100% | 0% |
| CN(C)C(CNS(=O)(=O)c1ccc2c(c1)CCCC2)c1ccc(F)cc1 (configuration not stated) | > 11.3 mg/L | > 11.3 mg/L | 4.67 mg/L (≈ 12.4 µM) | 2.99 mg/L (≈ 7.95 µM) | > 11.3 mg/L | 0% | 100% | 0% |
| COc1ccc(C(CNS(=O)(=O)c2ccc(Cl)s2)N2CCOCC2)cc1 (configuration not stated) | > 12.5 mg/L | > 12.5 mg/L | > 12.5 mg/L | > 12.5 mg/L | > 12.5 mg/L | 0% | 100% | 0% |

| Compound | IC50 [1] | IC50 (Plasmodium falciparum K1) | IC50 (Trypanosoma cruzi) | IC50 [2] | IC50 (Leishmania infantum) | % Inhibition (Schistosoma mansoni) | % Inhibition (Onchocerca ochengi) | % Inhibition (Brugia malayi) |
| --- | --- | --- | --- | --- | --- | --- | --- | --- |
| COc1ccc(S(=O)(=O)NCC(c2cccc3ccccc23)N(C)C)cc1C (configuration not stated) | > 12 mg/L | > 12 mg/L | > 12 mg/L | 4.02 mg/L (≈ 10.1 µM) | > 12 mg/L | 0% | 100% | 0% |
| Cc1ccc(S(=O)(=O)NCC(c2cccc3ccccc23)N2CCOCC2)cc1C (configuration not stated) | > 12.7 mg/L | 8.79 mg/L (≈ 20.7 µM) | 4.18 mg/L (≈ 9.85 µM) | 4.12 mg/L (≈ 9.71 µM) | > 12.7 mg/L | 0% | 100% | 25% |
| O=C(NCCOc1ccc(-c2ccc(F)cc2)nn1)c1cccc(C(F)(F)F)c1 | > 12.2 mg/L | > 12.2 mg/L | > 12.2 mg/L | > 12.2 mg/L | > 12.2 mg/L | 0% | 100% | 25% |
| Cc1ccc(Cn2c(CO)cnc2SCC(=O)Nc2cccc3ccccc23)cc1 | > 12.5 mg/L | > 12.5 mg/L | > 12.5 mg/L | > 12.5 mg/L | > 12.5 mg/L | 0% | 100% | 25% |
| CCOC(=O)c1ccccc1NC(=O)CSc1ncc(CO)n1Cc1ccc(OC)cc1 | > 13.7 mg/L | > 13.7 mg/L | > 13.7 mg/L | > 13.7 mg/L | > 13.7 mg/L | 0% | 100% | 25% |
| O=C(C1CCN(S(=O)(=O)c2cccs2)CC1)N(Cc1cccnc1)c1nc2c(F)cc(F)cc2s1 | > 10.9 mg/L | > 16 mg/L | 0.535 mg/L (≈ 1 µM) | > 16 mg/L | > 16 mg/L | 0% | 0% | 25% |
| Cc1ccc(-n2ncc3c(=O)[nH]c(-n4nc(C)cc4NC(=O)C4CC4)nc32)cc1 | 0.591 mg/L (≈ 1.52 µM) | 0.637 mg/L (≈ 1.64 µM) | 0.214 mg/L (≈ 0.55 µM) | 0.378 mg/L (≈ 0.971 µM) | 0.313 mg/L (≈ 0.804 µM) | 0% | 100% | 0% |
| CS(=O)(=O)c1ccccc1C(=O)Nc1nc(-c2cc3ccccc3o2)cs1 | 5.25 mg/L (≈ 13.2 µM) | > 12 mg/L | 4.3 mg/L (≈ 10.8 µM) | 4.02 mg/L (≈ 10.1 µM) | > 12 mg/L | 0% | 100% | 0% |
| CSc1cccc2sc(N3CCN(C(=O)c4ccccc4)CC3)nc12 | > 11.1 mg/L | > 11.1 mg/L | 4.19 mg/L (≈ 11.3 µM) | > 11.1 mg/L | > 11.1 mg/L | 0% | 100% | 0% |
| CSc1ccc2nc(N(Cc3cccnc3)C(=O)c3ccc(C(=O)c4ccccc4)cc3)sc2c1 | > 14.9 mg/L | > 14.9 mg/L | 0.874 mg/L (≈ 1.76 µM) | > 14.9 mg/L | > 14.9 mg/L | 0% | 0% | 0% |
| CSc1ccc2nc(N(Cc3cccnc3)C(=O)c3ccc(C(C)(C)C)cc3)sc2c1 | 7.16 mg/L (≈ 16 µM) | 0.145 mg/L (≈ 0.324 µM) | 0.556 mg/L (≈ 1.24 µM) | > 13.4 mg/L | > 13.4 mg/L | 0% | 25% | 0% |
| CS(=O)(=O)c1ccc2nc(N(Cc3cccnc3)C(=O)c3cccc(Oc4ccccc4)c3)sc2c1 | > 15.5 mg/L | 4.49 mg/L (≈ 8.71 µM) | 0.275 mg/L (≈ 0.533 µM) | > 15.5 mg/L | > 15.5 mg/L | 0% | 0% | 0% |
| CS(=O)(=O)c1ccc2nc(N(Cc3cccnc3)C(=O)c3ccc4ccccc4c3)sc2c1 | > 14.2 mg/L | > 14.2 mg/L | 0.225 mg/L (≈ 0.475 µM) | > 14.2 mg/L | 4.6 mg/L (≈ 9.71 µM) | 0% | 0% | 0% |
| CSc1cccc(C(=O)N(Cc2cccnc2)c2nc3ccc(S(C)(=O)=O)cc3s2)c1 | > 14.1 mg/L | 8.28 mg/L (≈ 17.6 µM) | 0.383 mg/L (≈ 0.816 µM) | > 14.1 mg/L | > 14.1 mg/L | 0% | 0% | 0% |
| O=C(Nc1nc2c(s1)CCCC2)C1CCN(S(=O)(=O)c2ccc(F)cc2)CC1 | > 12.7 mg/L | > 12.7 mg/L | 2.79 mg/L (≈ 6.58 µM) | 4.07 mg/L (≈ 9.6 µM) | > 12.7 mg/L | 0% | 100% | 0% |
